Experimental data as given in publication PMC4806784 (Investigational new drugs, 2015).
Read-outs that look alike come from different tables or passages of the source.

Tests used:
[1] = assay type: in vivo, human; conditions: human, plasma, oral; for AUC(0-t): AUC0-12h; for concentration at 12 h: C12h
Outline: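 Test compound was given as oral capsules with […] water after a 2-h fast, BID Q12hr, 3–6 patients per dose level. Docetaxel 60 mg/m2 was a 1-h IV infusion 2 h beforehand. […] was sampled on Cycle 1 Day 1 (predose, 0.5–24 h after dose 1) and Day 2 (predose, 0.5–44 h after dose 4). Analysis was non-compartmental, with AUC by linear-up/log-down trapezoidal method and Cmax/Tmax by inspection.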

[2] = tested on: AURKA, AURKB, BIRC5, PRC1, TACC3, DLGAP5 [DLG7], and NDC80 [KNTC2]; experiment: Gene expression PD biomarkers by quantitative RT-PCR on hair follicle RNA; assay type: in vivo, human; conditions: Panel 1 (MT), p < 0.05 unadjusted
[3] = tested on: other kinases, including both Aurora B and Aurora C; conditions: cited from earlier work
[4] = tested on: phospho-Aurora B (pAurB) and phospho-histone H3 (pHH3); experiment: Immunohistochemistry of hair follicles and skin biopsies; assay type: in vivo, human; conditions: Panel 1 (MT), pre- and post-dose hair follicles and skin biopsies
Outline: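 Plucked scalp hair follicles (from at least 15 hair shafts) and skin punch biopsies were taken pre-dose and on Cycle 1 Day 2, 4 (±1) h after the third oral BID Q12hr dose. Only Panel 1 monotherapy patients were sampled. Phospho-Aurora B and phospho-histone H3 were assessed by immunohistochemistry as change from baseline.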

[5] = 800 mg/day, Panel 1 (MT), Dose 1
[6] = 800 mg/day, Panel 1 (MT), Dose 4
[7] = 1200 mg/day, Panel 1 (MT), Dose 1
[8] = 1200 mg/day, Panel 1 (MT), Dose 4
[9] = 1500 mg/day, Panel 1 (MT), Dose 1
[10] = 1500 mg/day, Panel 1 (MT), Dose 4
[11] = 1800 mg/day, Panel 1 (MT), Dose 1
[12] = 1800 mg/day, Panel 1 (MT), Dose 4

`O=C(O)[C@]1(Cc2cccc(Nc3nccs3)n2)CC[C@@H](Oc2cccc(Cl)c2F)CC1` [MK-5108] gave a Cmax ([1]; 400 mg/day, Panel 1 (MT), Dose 1) of 6.7 ± 2.4 µM, a Cmax ([1]; 400 mg/day, Panel 1 (MT), Dose 4) of 11 ± 5.3 µM and a Tmax ([1]; 400 mg/day, Tmax, Panel 1 (MT), Dose 1, median (range)) of 2 h. It also gave a Tmax ([1]; 400 mg/day, Tmax, Panel 1 (MT), Dose 4, median (range)) of 6 h, a half-life ([1]; 400 mg/day, t1/2, 400 mg/day, Panel 1 (MT), Dose 4) of 8.7 ± 6.7 h and an AUC(0-t) [1, 5] of 69 ± 41.9 µM·h. It also gave an AUC(0-t) [1, 6] of 95.5 ± 44.9 µM·h, a concentration at 12 h [1, 5] of 1.68 ± 1.91 µM and a concentration at 12 h [1, 6] of 4.53 ± 2.68 µM. It also gave a Cmax [1, 5] of 19.5 ± 5.5 µM, a Cmax [1, 6] of 20 ± 11 µM and a Tmax ([1]; 800 mg/day, Tmax, Panel 1 (MT), Dose 1, median (range)) of 1 h. For the same compound, the Tmax ([1]; 800 mg/day, Tmax, Panel 1 (MT), Dose 4, median (range)) was 1 h, the half-life ([1]; 800 mg/day, t1/2, 800 mg/day, Panel 1 (MT), Dose 4) was 11.1 ± 1.1 h and the AUC(0-t) [1, 7] was 96.6 ± 45.6 µM·h. For the same compound, the AUC(0-t) [1, 8] was 116 ± 61.4 µM·h, the concentration at 12 h [1, 7] was 2.12 ± 2.09 µM and the concentration at 12 h [1, 8] was 3.31 ± 0.53 µM. For the same compound, the Cmax [1, 7] was 22.3 ± 12.7 µM, the Cmax [1, 8] was 25 ± 9.4 µM and the Tmax ([1]; 1200 mg/day, Tmax, Panel 1 (MT), Dose 1, median (range)) was 2 h. It also gave a Tmax ([1]; 1200 mg/day, Tmax, Panel 1 (MT), Dose 4, median (range)) of 3 h, a half-life ([1]; 1200 mg/day, t1/2, 1200 mg/day, Panel 1 (MT), Dose 4) of 8.3 ± 3.3 h and an AUC(0-t) [1, 9] of 83.2 ± 50.8 µM·h. The AUC(0-t) [1, 10] was 131 ± 53.2 µM·h, the concentration at 12 h [1, 9] was 1.04 ± 0.4 µM and the concentration at 12 h [1, 10] was 2.8 ± 1.26 µM. For the same compound, the Cmax [1, 9] was 20.8 ± 10.6 µM, the Cmax [1, 10] was 28.9 ± 13.6 µM and the Tmax ([1]; 1500 mg/day, Tmax, Panel 1 (MT), Dose 1, median (range)) was 2 h. The Tmax ([1]; 1500 mg/day, Tmax, Panel 1 (MT), Dose 4, median (range)) was 2 h, the half-life ([1]; 1500 mg/day, t1/2, 1500 mg/day, Panel 1 (MT), Dose 4) was 11.4 ± 2 h and the AUC(0-t) [1, 11] was 101 ± 39.3 µM·h. It also gave an AUC(0-t) [1, 12] of 234 ± 62.7 µM·h, a concentration at 12 h [1, 11] of 4.78 ± 4.64 µM and a concentration at 12 h [1, 12] of 6.85 ± 3.96 µM. For the same compound, the Cmax [1, 11] was 24.8 ± 9.6 µM, the Cmax [1, 12] was 50.2 ± 11.4 µM and the Tmax ([1]; 1800 mg/day, Tmax, Panel 1 (MT), Dose 1, median (range)) was 2 h. For the same compound, the Tmax ([1]; 1800 mg/day, Tmax, Panel 1 (MT), Dose 4, median (range)) was 3 h, the half-life ([1]; 1800 mg/day, t1/2, 1800 mg/day, Panel 1 (MT), Dose 4) was 6.6 ± 0.6 h and the Tmax ([1]; Median Tmax, following the first dose, across dose levels) was 1 to 4 h. The Tmax ([1]; Median Tmax, following the fourth dose, across dose levels) was 1 to 6 h, the half-life ([1]; mean t1/2, range across dose levels, across both panels) was 6.6 to 13.5 h and the half-life ([1]; t1/2 range (variable), following Dose 4) was 5 to 29 h. The “genes (of seven) with significant dose-related changes in the expected direction” value [2] was 5 genes, the “target specificity relative to other kinases” value [3] was “comparatively high target specificity” and the “change from baseline in pHH3 and pAurB (IHC)” value [4] was “no clear dose-related increases”.
